# Compounds with a hit are over-represented: about 1.9% of the library has one in this group of screens.
# Rtt109 Vps75 – inhibitors of Candida albicans Rtt109/Vps75 histone acetyltransferase; 330,000 tested, 0.16% active; purified Rtt109/Vps75, ThioGlo CoA-SH fluorescence, 4 h; Q5AAJ8; inhibition, % at 34.9 µM;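 active means inhibition of at least 50% in every replicate; inconclusive means best replicate reaches 50% inhibition but some replicates fall short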
# PglD DTNB – blocks C. jejuni PglD acetyltransferase activity; purified PglD enzyme, DTNB colorimetric CoA detection; inhibition, % at 12.5 µM; 360,000 tested, 0.098% active; AID 602405; in the data active means inhibition above about 16%, passing the limit was not always enough; inconclusive means no clear call, values can overlap the other calls
# SR-BI DiI-HDL act – activators of SR-BI mediated HDL lipid uptake; CHO ldlA[mSR-BI] cells, DiI-HDL uptake fluorescence, 3 h; 100 = double the neutral-control signal; activation, % at 12.5 µM; 320,000 tested, 0.096% active; AID 504775;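 active means mean replicate activation of at least 60% and every replicate at or above 60%; inconclusive means mean or all-replicate condition met, but not both; inactive means mean below 60% and not all replicates reaching 60%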;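 further: 0% = median plate neutral-control signal and 100% = twice that signal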
#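 Test system: SR-BI-overexpressing, LDLR-lacking CHO cells; Also added: labelled HDL, 10 µg/mL; Measured by: bottom-read cell fluorescence after medium removal, ex 550/em 595 nm; Timing: 3 h uptake period with compound, 37 °C; Buffer or medium: F12, 0.5% BSA, 25 mM HEPES; Doses: single compound concentration, delivered by pin transfer.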
# N-glyco inh – blocks N-linked glycosylation in D54 reporter cells; D54 ERlucT glycosylation luciferase reporter, 24 h; percent of 100 nM tunicamycin response; reporter increase, % at 12.5 µM; 360,000 tested, 0.23% active;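 active means mean luciferase reporter signal, scaled so untreated is 0 and the glycosylation-blocking control 100, at or above a set limit in every replicate; inconclusive means mean reaches the limit but not every replicate does; inactive means mean below the limit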;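 further: luciferase carries N-glycosylation sites so blocking glycosylation raises the light; 0% = median of neutral control wells and 100% = median of 100 nM tunicamycin wells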
# HIV Env fusion – HIV envelope-mediated fusion inhibition; HeLa-JRFL Env/CEM21 cell fusion, luciferase; inhibition, % at 12.3 µM; 360,000 tested, 1.1% active;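 active means mean replicate inhibition score of at least 50 and every replicate individually at or above 50; inconclusive means only one of the two criteria met; inactive means mean below 50 and not all replicates reaching 50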;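 further: 0% = plate neutral controls and 100% = maraviroc near 300 nM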
# SR-BI DiI inh – mouse SR-BI HDL lipid transfer inhibition; Q61009; ldlA[mSR-BI] CHO cells, DiI-HDL uptake fluorescence, 3 h; inhibition, % at 12.5 µM; 320,000 tested, 0.96% active;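 active means mean replicate inhibition of at least 70% and a set share of replicates each scoring 70 or more; inconclusive means meets just one of the two criteria; inactive means fails both criteria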;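 further: 0% = median of neutral control wells and 100% = median of positive control wells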
# Target sequence (Q61009 whole entry, looked up): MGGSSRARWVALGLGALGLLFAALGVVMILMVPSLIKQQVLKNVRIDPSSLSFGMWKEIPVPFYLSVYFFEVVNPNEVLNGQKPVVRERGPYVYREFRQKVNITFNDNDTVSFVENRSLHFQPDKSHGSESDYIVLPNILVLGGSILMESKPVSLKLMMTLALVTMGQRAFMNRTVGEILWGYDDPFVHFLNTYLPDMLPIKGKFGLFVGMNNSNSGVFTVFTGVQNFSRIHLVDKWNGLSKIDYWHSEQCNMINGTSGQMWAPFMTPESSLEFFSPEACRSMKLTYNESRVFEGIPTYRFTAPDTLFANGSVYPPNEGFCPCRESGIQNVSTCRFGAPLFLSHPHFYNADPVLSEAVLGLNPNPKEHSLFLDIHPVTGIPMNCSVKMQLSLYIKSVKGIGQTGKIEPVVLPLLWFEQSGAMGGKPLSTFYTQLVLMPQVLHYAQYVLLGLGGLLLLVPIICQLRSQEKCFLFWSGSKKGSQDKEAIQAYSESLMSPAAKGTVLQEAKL
# Numbers without * were called inactive; ? = inconclusive; / = no result given; [ ] = dose if it differs, or a comment.
SMILES,Rtt109 Vps75,PglD DTNB,SR-BI DiI-HDL act,N-glyco inh,HIV Env fusion,SR-BI DiI inh
C[C@@H]1CN([C@@H](C)CO)S(=O)(=O)c2ccc(-c3cncnc3)cc2O[C@@H]1CN(C)C(=O)c1ccc2c(c1)OCO2,/,0,/,/,13[16.7 µM],/
COc1cc(NC(C)=O)ccc1-c1cc2ccccc2oc1=O,-6,/,-24,1,-2,24
Cc1ccccc1S(=O)(=O)NCC[C@@H]1CC[C@H](NC(=O)C2CCCCC2)[C@H](CO)O1,/,-2,/,/,4[16.7 µM],/
CCOC(=O)/C(=C/c1c(C)n(C)c2ccc([N+](=O)[O-])cc12)C(C)=O,0,/,-28,44*,-96,28
CCOC(=O)C1CCCN(C(=O)c2ccc3c(=O)n(CCOC)c(=S)[nH]c3c2)C1 (stereo not given),2,-6,4,4,66*,-4
CSc1cccc(NC(=O)N2CCc3ccc(NC(=O)c4ccccn4)cc3C2)c1,7,2,-76,-3,-6,76*
O=C(CNC(=O)c1ccncc1)N/N=C/c1cccc([N+](=O)[O-])c1,51*,/,32,1,-17,-32
Cc1cccc(S(=O)(=O)N2C[C@H]3[C@@H](c4ccccc42)[C@@H](CO)N3CC2CCOCC2)c1,/,-2,/,/,/,/
CC1=C(C(=O)OCc2ccc3c(c2)OCO3)C(c2ccc(F)cc2)NC(=O)N1 (stereo not given),-3,8,-38,-12,100*,38
Cc1ccc(NC(=O)c2ccc(OC(F)(F)F)cc2)cc1S(=O)(=O)N(C)C,6,/,-33,-6,62*,33
COc1ccccc1S(=O)(=O)N[C@@H]1CC[C@H](CC(=O)N2CCCCC2)O[C@@H]1CO,/,0,/,/,-2[16.7 µM],/
C[C@@]12C(=O)N(c3cccc(Cl)c3)C(=O)N1[C@H](c1ccc(Cl)cc1)[C@@H]1C(=O)N(C3CCCCC3)C(=O)[C@@H]12,8,-1,-5,1,103*,5
CCOC(=O)Cc1csc(NC(=O)c2csc(C)c2)n1,-26,/,-14,0,3,14
CCc1cccc(NC(=O)Cn2c(=O)n(CCC(=O)NCC3CCCO3)c(=O)c3cc(OC)c(OC)cc32)c1 (stereo not given),4,0,379*,2,7,-379
COc1ccc(NC(=O)N(C)C[C@H]2Oc3ccc(NS(=O)(=O)c4cn(C)cn4)cc3CC(=O)N([C@H](C)CO)C[C@@H]2C)cc1,/,4,/,/,-8[16.7 µM],/
Oc1ccc(NCc2ccccc2OCc2ccccc2)cc1,-1,/,-5,52*,5,5
Cc1n[nH]c(C)c1S(=O)(=O)N(CC(=O)NC1CCCC1)c1ccc(C(C)C)cc1,17,0,-7,-2,86*,7
Cc1ccc(S(=O)(=O)N(C)C[C@@H]2Oc3ccc(NC(=O)NC4CCCCC4)cc3CC(=O)N([C@H](C)CO)C[C@@H]2C)cc1,/,0,/,/,/,/
CCOC(=O)c1ccc(NC2c3ncccc3C(=O)N2Cc2ccc(F)cc2)cc1 (stereo not given),0,6,15,3,93*,-15
CN(C)c1ccc2c(c1)[C@@H]1C[C@H](CC(=O)NCc3ccccc3)O[C@@H](CO)[C@@H]1O2,/,2,/,/,5[16.7 µM],/
C[C@H](NC(=O)[C@@H]1[C@@H](CO)[C@@H]2Cn3c(cccc3=O)[C@H]1N2Cc1ccccc1)c1ccccc1,/,3,/,/,/,/
O=C(N/N=C/c1ccc(Cl)cc1)c1sccc1OCc1ccc(F)cc1,-16,/,-27,33*,/,27
Nc1n[nH]c(C(F)(F)F)c1-c1ccccc1,/,-7,51,-3,-1,-51
O=C(Nc1c(F)cccc1F)c1cnc(N2CCN(c3ccccn3)CC2)c2ccccc12,-2,1,-42,-4,-144,42
O=C(Nc1ccc(F)cc1)N[C@H]1CC[C@H](CC(=O)N2CCCCC2)O[C@H]1CO,/,6,/,/,-15[16.7 µM],/
C[C@@H]1CN([C@@H](C)CO)C(=O)Cc2cc(NS(=O)(=O)c3ccccc3)ccc2O[C@H]1CN(C)Cc1ccc(Cl)c(Cl)c1,/,1,/,/,88*[16.7 µM],/
Cc1nn(Cc2ccc([N+](=O)[O-])cc2)c(=O)n1N(C)c1ncc(C(F)(F)F)cc1Cl,-2,3,-9,10,63*,9
COc1cc2ccccc2cc1C(=O)OCC(=O)N(CC(C)C)c1c(N)n(Cc2ccccc2)c(=O)[nH]c1=O,10,-2,-80,0,23,80*
C[C@H]1CN([C@@H](C)CO)C(=O)CCCn2cc(nn2)CO[C@@H]1CN(C)Cc1cccc(C(=O)O)c1,/,0,/,/,/,/
